Assay results: ChEMBL document CHEMBL4340532, “Design, synthesis, and biological evaluation of novel 2'-deoxy-2'-fluoro-2'-C-methyl 8-azanebularine derivatives as potent anti-HBV agents” (Bioorg Med Chem Lett, 2019)

How the values were obtained:
Hepatitis B virus [1] = experiment: Antiviral activity against Hepatitis B virus infected in human HepG2.2.15 cells assessed as inhibition of HBeAg secretion at 20 uM supplemented with fresh medium containing compound every 3 days for 6 days and measured on day 9 by ELISA relative to control; format: functional
Summary of the method: (§1)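 HepG2.2.15 cells were exposed to compound for up to 9 days. The initial screen used 20 µM for 9 days, with lamivudine (20 µM) as positive control. Follow-up used 10, 20 or 40 µM sampled at days 3, 6 and 9. HBsAg and HBeAg were quantified in culture supernatant by ELISA and compared with a no-drug control. Results are mean ± SD of three experiments.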

Hepatitis B virus [2] = experiment: Antiviral activity against Hepatitis B virus infected in human HepG2.2.15 cells assessed as inhibition of HBsAg secretion at 20 uM supplemented with fresh medium containing compound every 3 days for 6 days and measured on day 9 by ELISA relative to control; format: functional; summary of the method: as §1
[3] = Cytotoxicity against human HepG2 cells supplemented with fresh medium containing compound every 3 days for 9 days measured post-last dose by MTT assay; format: cell-based
Summary of the method: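 HepG2 cells were exposed to compound for 3 or 9 days and viability was read by MTT assay. CC50 is the concentration causing 50% cytotoxicity. Results are mean ± SD of three experiments.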

Compound | inhibition (INH) (Hepatitis B virus [1]) | inhibition (INH) (Hepatitis B virus [2]) | CC50 at 216 h [3]
CNc1ncnc2c1nnn2[C@@H]1O[C@H](CO)[C@@H](O)[C@@]1(C)F | 24.4% | 20.1% | > 600 µM
C[C@@]1(F)[C@H](O)[C@@H](CO)O[C@H]1n1nnc2c(N)ncnc21 | 10% | 9.9% | > 600 µM
C[C@@]1(F)[C@H](O)[C@@H](CO)O[C@H]1n1nnc2c(NC3CC3)ncnc21 | 16.7% | 11.4% | > 600 µM
CCCCNc1ncnc2c1nnn2[C@@H]1O[C@H](CO)[C@@H](O)[C@@]1(C)F | 11.6% | 17% | > 600 µM
C[C@@]1(F)[C@H](O)[C@@H](CO)O[C@H]1n1nnc2c(=O)[nH]cnc21 | 7.4% | 8.5% | > 600 µM
